# Data published in ChEMBL document CHEMBL4321796, “Proteolysis Targeting Chimeras for the Selective Degradation of Mcl-1/Bcl-2 Derived from Nonselective Target Binding Ligands” (J Med Chem, 2019).
# Calls of active or inactive are those of the source. The rule behind the calls is not given here.
# Tests used:
# [1] = biological target: Protein cereblon/E3 ubiquitin-protein ligase Mdm2 (Homo sapiens) (UniProt Q00987+Q96SW2); experiment: Induction of CRBN-mediated MDM2 degradation in human HeLa cells at 10 uM incubated for 12 hrs by Western blot analysis; assay type: cell-based
# [2] = biological target: Protein cereblon/Bcl-2-like protein 1 (Homo sapiens) (UniProt Q07817+Q96SW2); experiment: Induction of CRBN-mediated Bcl-xl degradation in human HeLa cells at 10 uM incubated for 12 hrs by Western blot analysis; assay type: cell-based
# [3] = biological target: Induced myeloid leukemia cell differentiation protein Mcl-1 (Homo sapiens, UniProt Q07820); experiment: Inhibition of biotinylated Bim peptide (81 to 106 residues) binding to His-tagged human Mcl-1 expressed in Escherichia coli BL21 (DE3) cells preincubated for 1 hr followed by biotinylated Bim peptide addition measured after 2 hrs by ELISA
# Procedure, shortened: (§1)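 Inhibitor serially diluted (100–0.1 µM) from 10 mM DMSO stock, preincubated 1 h with 200 nM His-tagged protein in PBS (final DMSO 4%), then added 2 h to streptavidin plates holding biotin-Bim (plated at 0.09 mg/mL). Incubations at 4 °C. Detection with HRP anti-His, TMB 30 min, H2SO4 stop, A450. IC50 averaged from three independent experiments, with SD.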
# [4] = biological target: Apoptosis regulator Bcl-2 (Homo sapiens, UniProt P10415); experiment: Inhibition of biotinylated Bim peptide (81 to 106 residues) binding to His-tagged human Bcl-2 expressed in Escherichia coli BL21 (DE3) cells preincubated for 1 hr followed by biotinylated Bim peptide addition measured after 2 hrs by ELISA; procedure, shortened: as §1
# [5] = biological target: T1, Protein cereblon/Induced myeloid leukemia cell differentiation protein Mcl-1 (Homo sapiens, UniProt Q07820+Q96SW2); experiment: Induction of CRBN-mediated Mcl-1 degradation in human HeLa cells assessed as relative abundance at 10 uM after 12 hrs by Western blot analysis (reference value: 1); assay type: cell-based
# [6] = biological target: T1, Protein cereblon/Induced myeloid leukemia cell differentiation protein Mcl-1; experiment: Induction of CRBN-mediated Mcl-1 degradation in human HeLa cells assessed as relative abundance at 1 uM after 12 hrs by Western blot analysis (reference value: 1); assay type: cell-based
# [7] = biological target: T2, Protein cereblon/Apoptosis regulator Bcl-2 (Homo sapiens, UniProt P10415+Q96SW2); experiment: Induction of CRBN-mediated Bcl-2 degradation in human HeLa cells assessed as relative abundance at 10 uM after 12 hrs by Western blot analysis (reference value: 1); assay type: cell-based
# Target sequence in this assay (P10415 whole entry, looked up): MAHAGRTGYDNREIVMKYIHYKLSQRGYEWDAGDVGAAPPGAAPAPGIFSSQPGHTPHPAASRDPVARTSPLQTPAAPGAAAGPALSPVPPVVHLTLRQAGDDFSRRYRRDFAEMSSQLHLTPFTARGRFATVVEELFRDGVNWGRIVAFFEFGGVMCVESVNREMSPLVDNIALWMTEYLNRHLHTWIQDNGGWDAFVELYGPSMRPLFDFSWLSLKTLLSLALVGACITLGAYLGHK
# Target sequence in this assay (Q96SW2 whole entry, looked up): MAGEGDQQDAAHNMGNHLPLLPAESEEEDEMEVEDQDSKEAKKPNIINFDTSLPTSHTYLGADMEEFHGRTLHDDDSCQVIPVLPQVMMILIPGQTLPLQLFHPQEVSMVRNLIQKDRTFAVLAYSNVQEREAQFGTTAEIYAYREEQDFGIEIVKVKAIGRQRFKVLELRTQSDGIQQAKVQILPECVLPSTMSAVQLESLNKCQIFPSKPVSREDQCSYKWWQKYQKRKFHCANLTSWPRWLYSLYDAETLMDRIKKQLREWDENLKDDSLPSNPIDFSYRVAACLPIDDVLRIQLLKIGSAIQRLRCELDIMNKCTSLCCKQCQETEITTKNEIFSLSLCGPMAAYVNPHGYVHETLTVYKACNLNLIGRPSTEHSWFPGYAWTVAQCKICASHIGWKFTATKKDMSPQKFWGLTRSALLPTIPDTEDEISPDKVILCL
# [8] = biological target: T2, Protein cereblon/Apoptosis regulator Bcl-2; experiment: Induction of CRBN-mediated Bcl-2 degradation in human HeLa cells assessed as relative abundance at 1 uM after 12 hrs by Western blot analysis (reference value: 1); assay type: cell-based
# Target sequence in this assay (P10415 whole entry, looked up): as the sequence (P10415 whole entry, looked up) above
# Target sequence in this assay (Q96SW2 whole entry, looked up): as the sequence (Q96SW2 whole entry, looked up) above
# [9] = biological target: T2, Protein cereblon/Apoptosis regulator Bcl-2; experiment: Induction of CRBN-mediated Bcl-2 degradation in human HeLa cells after 12 hrs by Western blot analysis; assay type: cell-based
# Target sequence in this assay (P10415 whole entry, looked up): as the sequence (P10415 whole entry, looked up) above
# Target sequence in this assay (Q96SW2 whole entry, looked up): as the sequence (Q96SW2 whole entry, looked up) above
# [10] = biological target: T2, Protein cereblon/Apoptosis regulator Bcl-2; experiment: Induction of CRBN-mediated Bcl-2 degradation in human HeLa cells assessed as reduction in Bcl-2 level at 1 uM after 12 hrs by Western blot analysis relative to control; assay type: cell-based; set-up: scale not given: the % may be the effect or the level left
# Target sequence in this assay (P10415 whole entry, looked up): as the sequence (P10415 whole entry, looked up) above
# Target sequence in this assay (Q96SW2 whole entry, looked up): as the sequence (Q96SW2 whole entry, looked up) above
# [11] = biological target: T2, Protein cereblon/Apoptosis regulator Bcl-2; experiment: Induction of CRBN-mediated Bcl-2 degradation in human HeLa cells assessed as reduction in Bcl-2 level at 10 uM after 12 hrs by Western blot analysis relative to control; assay type: cell-based; set-up: scale not given: the % may be the effect or the level left
# Target sequence in this assay (P10415 whole entry, looked up): as the sequence (P10415 whole entry, looked up) above
# Target sequence in this assay (Q96SW2 whole entry, looked up): as the sequence (Q96SW2 whole entry, looked up) above
# [12] = biological target: T2, Protein cereblon/Apoptosis regulator Bcl-2; experiment: Induction of CRBN-mediated Bcl-2 degradation in human HeLa cells assessed as relative abundance at 3 uM after 12 hrs by Western blot analysis (reference value: 1); assay type: cell-based
# Target sequence in this assay (P10415 whole entry, looked up): as the sequence (P10415 whole entry, looked up) above
# Target sequence in this assay (Q96SW2 whole entry, looked up): as the sequence (Q96SW2 whole entry, looked up) above
# [13] = biological target: T2, Protein cereblon/Apoptosis regulator Bcl-2; experiment: Induction of CRBN-mediated Bcl-2 degradation in human HeLa cells assessed as relative abundance at 0.3 uM after 12 hrs by Western blot analysis (reference value: 1); assay type: cell-based
# [14] = biological target: T1, Protein cereblon/Induced myeloid leukemia cell differentiation protein Mcl-1; experiment: Induction of CRBN-mediated Mcl-1 degradation in human HeLa cells assessed as relative abundance at 0.1 uM after 12 hrs by Western blot analysis (reference value: 1); assay type: cell-based
# [15] = biological target: T2, Protein cereblon/Apoptosis regulator Bcl-2; experiment: Induction of CRBN-mediated Bcl-2 degradation in human HeLa cells assessed as relative abundance at 0.1 uM after 12 hrs by Western blot analysis (reference value: 1); assay type: cell-based
# [16] = biological target: T1, Protein cereblon/Induced myeloid leukemia cell differentiation protein Mcl-1; experiment: Induction of CRBN-mediated Mcl-1 degradation in human HeLa cells assessed as relative abundance at 0.3 uM after 12 hrs by Western blot analysis (reference value: 1); assay type: cell-based
# [17] = biological target: T1, Protein cereblon/Induced myeloid leukemia cell differentiation protein Mcl-1; experiment: Induction of CRBN-mediated Mcl-1 degradation in human HeLa cells assessed as relative abundance at 3 uM after 12 hrs by Western blot analysis (reference value: 1); assay type: cell-based
# [18] = biological target: T1, Protein cereblon/Induced myeloid leukemia cell differentiation protein Mcl-1; experiment: Induction of CRBN-mediated Mcl-1 degradation in human HeLa cells assessed as relative abundance at 10 uM measured at 2 hrs by Western blot analysis (reference value: 1); assay type: cell-based
# Procedure, shortened: (§2)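 HeLa cells in DMEM with 10% FBS, exposed to 10 µM compound over a 0–24 h time course. Mcl-1 and Bcl-2 detected by immunoblot (NP-40 lysis, BCA-equalized SDS-PAGE, PVDF, ECL) and quantified relative to DMSO control; mean ± s.d., n=3 independent samples.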
# [19] = biological target: T2, Protein cereblon/Apoptosis regulator Bcl-2; experiment: Induction of CRBN-mediated Bcl-2 degradation in human HeLa cells at 10 uM by Western blot analysis; assay type: cell-based; conditions: TDE = time-dependent effect
# [20] = biological target: T1, Protein cereblon/Induced myeloid leukemia cell differentiation protein Mcl-1; experiment: Induction of CRBN-mediated Mcl-1 degradation in human HeLa cells assessed as relative abundance at 10 uM measured at 4 hrs by Western blot analysis (reference value: 1); assay type: cell-based; procedure, shortened: as §2
# [21] = biological target: T1, Protein cereblon/Induced myeloid leukemia cell differentiation protein Mcl-1; experiment: Induction of CRBN-mediated Mcl-1 degradation in human HeLa cells assessed as relative abundance at 10 uM measured at 8 hrs by Western blot analysis (reference value: 1); assay type: cell-based; procedure, shortened: as §2
# [22] = biological target: T2, Protein cereblon/Apoptosis regulator Bcl-2; experiment: Induction of CRBN-mediated Bcl-2 degradation in human HeLa cells assessed as relative abundance at 10 uM measured at 20 hrs by Western blot analysis (reference value: 1); assay type: cell-based; procedure, shortened: as §2
# [23] = biological target: T1, Protein cereblon/Induced myeloid leukemia cell differentiation protein Mcl-1; experiment: Induction of CRBN-mediated Mcl-1 degradation in human HeLa cells assessed as relative abundance at 10 uM measured at 16 hrs by Western blot analysis (reference value: 1); assay type: cell-based; procedure, shortened: as §2
# [24] = biological target: T1, Protein cereblon/Induced myeloid leukemia cell differentiation protein Mcl-1; experiment: Induction of CRBN-mediated Mcl-1 degradation in human HeLa cells assessed as relative abundance at 10 uM measured at 20 hrs by Western blot analysis (reference value: 1); assay type: cell-based; procedure, shortened: as §2
# [25] = biological target: T1, Protein cereblon/Induced myeloid leukemia cell differentiation protein Mcl-1; experiment: Induction of CRBN-mediated Mcl-1 degradation in human HeLa cells assessed as relative abundance at 10 uM measured at 24 hrs by Western blot analysis (reference value: 1); assay type: cell-based; procedure, shortened: as §2
# [26] = biological target: T2, Protein cereblon/Apoptosis regulator Bcl-2; experiment: Induction of CRBN-mediated Bcl-2 degradation in human HeLa cells assessed as relative abundance at 10 uM measured at 2 hrs by Western blot analysis (reference value: 1); assay type: cell-based; procedure, shortened: as §2
# [27] = biological target: T2, Protein cereblon/Apoptosis regulator Bcl-2; experiment: Induction of CRBN-mediated Bcl-2 degradation in human HeLa cells assessed as relative abundance at 10 uM measured at 4 hrs by Western blot analysis (reference value: 1); assay type: cell-based; procedure, shortened: as §2
# [28] = biological target: T2, Protein cereblon/Apoptosis regulator Bcl-2; experiment: Induction of CRBN-mediated Bcl-2 degradation in human HeLa cells assessed as relative abundance at 10 uM measured at 8 hrs by Western blot analysis (reference value: 1); assay type: cell-based; procedure, shortened: as §2
# [29] = biological target: T2, Protein cereblon/Apoptosis regulator Bcl-2; experiment: Induction of CRBN-mediated Bcl-2 degradation in human HeLa cells assessed as relative abundance at 10 uM measured at 16 hrs by Western blot analysis (reference value: 1); assay type: cell-based; procedure, shortened: as §2
# [30] = biological target: T2, Protein cereblon/Apoptosis regulator Bcl-2; experiment: Induction of CRBN-mediated Bcl-2 degradation in human HeLa cells assessed as relative abundance at 10 uM measured at 24 hrs by Western blot analysis (reference value: 1); assay type: cell-based; procedure, shortened: as §2
# [31] = biological target: T2, Protein cereblon/Apoptosis regulator Bcl-2; experiment: Induction of CRBN-mediated Bcl-2 degradation in human HeLa cells measured at 12 hrs by Western blot analysis; assay type: cell-based
# Target sequence in this assay (P10415 whole entry): as the sequence (P10415 whole entry, looked up) above
# Target sequence in this assay (Q96SW2 whole entry): as the sequence (Q96SW2 whole entry, looked up) above
# [32] = tested on: HeLa; experiment: Induction of CRBN-mediated tubulin degradation in human HeLa cells at 10 uM incubated for 12 hrs by Western blot analysis; assay type: cell-based
# Procedure, shortened: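 HeLa cells (DMEM, 10% FBS, 37 °C, 5% CO2) treated 12 h with compound (10 µM, or 0–10 µM gradient; time course 0–24 h at 10 µM). Lysis in NP-40 buffer with protease inhibitors, equal protein loaded for SDS-PAGE and immunoblotting. Bands quantified relative to DMSO control. n=3 independent samples.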
# [33] = biological target: T2, Protein cereblon/Apoptosis regulator Bcl-2; experiment: Induction of CRBN-mediated Bcl-2 degradation in human HeLa cells at 10 uM pretreated with proteasome inhibitor MG-132 followed by compound addition by Western blot analysis; assay type: cell-based
# [34] = biological target: T2, Protein cereblon/Apoptosis regulator Bcl-2; experiment: Induction of CRBN-mediated Bcl-2 degradation in human HeLa cells at 10 uM pretreated with Bcl-2 inhibitor Nap-1 followed by compound addition by Western blot analysis; assay type: cell-based
# [35] = biological target: T2, Protein cereblon/Apoptosis regulator Bcl-2; experiment: Induction of CRBN-mediated Bcl-2 degradation in human HeLa cells at 10 uM pretreated with CRBN inhibitor pomalidomide followed by compound addition by Western blot analysis; assay type: cell-based
# [36] = biological target: T2, Protein cereblon/Apoptosis regulator Bcl-2; experiment: Protac activity at CRBN/Bcl-2 in human HeLa cell lysates assessed as ternary complex formation by Western blot analysis based pull-down assay; assay type: subcellular; conditions: Lysate
# Procedure, shortened: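 HeLa lysate (25×10^6 cells, 1% Triton X-100 IP buffer), 1 mg total protein, incubated overnight with 1 µg CRBN antibody across a compound concentration gradient. Capture on protein A+G agarose, three Triton washes, boiled in loading buffer. Mcl-1, Bcl-2 and CRBN detected by immunoblotting. n=3 independent samples.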
# T1 sequence (Q07820 whole entry, looked up): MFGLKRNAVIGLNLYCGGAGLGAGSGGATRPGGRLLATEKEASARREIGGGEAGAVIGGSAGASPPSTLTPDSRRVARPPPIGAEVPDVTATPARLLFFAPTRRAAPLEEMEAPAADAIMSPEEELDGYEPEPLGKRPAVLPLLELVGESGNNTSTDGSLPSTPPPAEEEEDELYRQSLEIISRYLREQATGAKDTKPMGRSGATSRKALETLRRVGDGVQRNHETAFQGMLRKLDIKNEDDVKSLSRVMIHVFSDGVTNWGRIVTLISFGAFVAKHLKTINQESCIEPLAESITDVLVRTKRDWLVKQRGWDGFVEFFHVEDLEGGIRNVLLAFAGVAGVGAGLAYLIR
# T1 sequence (Q96SW2 whole entry, looked up): as the sequence (Q96SW2 whole entry, looked up) above
# Protein cereblon/E3 ubiquitin-protein ligase Mdm2 (Homo sapiens), sequence (Q00987 whole entry, looked up): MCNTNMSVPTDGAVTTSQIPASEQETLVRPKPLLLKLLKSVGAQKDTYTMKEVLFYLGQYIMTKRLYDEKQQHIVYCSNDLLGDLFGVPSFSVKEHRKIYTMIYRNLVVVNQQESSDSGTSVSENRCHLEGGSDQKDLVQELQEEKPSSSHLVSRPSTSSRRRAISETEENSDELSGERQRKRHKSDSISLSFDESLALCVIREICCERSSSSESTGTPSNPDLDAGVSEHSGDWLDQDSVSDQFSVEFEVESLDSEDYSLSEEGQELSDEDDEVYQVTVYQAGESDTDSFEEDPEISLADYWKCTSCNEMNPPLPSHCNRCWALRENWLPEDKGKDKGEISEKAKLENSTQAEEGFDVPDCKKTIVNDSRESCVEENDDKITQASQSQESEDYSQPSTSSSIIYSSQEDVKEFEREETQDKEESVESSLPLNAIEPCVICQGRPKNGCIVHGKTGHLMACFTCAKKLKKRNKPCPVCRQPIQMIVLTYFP
# Protein cereblon/E3 ubiquitin-protein ligase Mdm2 (Homo sapiens), sequence (Q96SW2 whole entry, looked up): as the sequence (Q96SW2 whole entry, looked up) above
# Induced myeloid leukemia cell differentiation protein Mcl-1, sequence (Q07820 whole entry, the tested form may be a part): as the sequence (Q07820 whole entry, looked up) above
# Protein cereblon/Bcl-2-like protein 1 (Homo sapiens), sequence (Q07817 whole entry, looked up, the tested form may be a part): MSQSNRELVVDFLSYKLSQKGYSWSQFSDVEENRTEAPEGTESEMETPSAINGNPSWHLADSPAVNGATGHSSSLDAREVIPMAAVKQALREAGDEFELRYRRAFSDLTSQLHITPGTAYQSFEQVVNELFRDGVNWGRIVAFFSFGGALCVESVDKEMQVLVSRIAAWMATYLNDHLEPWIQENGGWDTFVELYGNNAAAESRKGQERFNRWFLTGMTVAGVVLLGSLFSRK
# Protein cereblon/Bcl-2-like protein 1 (Homo sapiens), sequence (Q96SW2 whole entry, looked up, the tested form may be a part): as the sequence (Q96SW2 whole entry, looked up) above
# Apoptosis regulator Bcl-2, sequence (P10415 whole entry, the tested form may be a part): as the sequence (P10415 whole entry, looked up) above
smiles,measurement,setting,value
O=C(CCCCC(=O)NCCN1C(=O)c2cccc3c(Sc4ccc(Br)cc4)ccc(c23)C1=O)NCCOCCOCCNc1cccc2c1C(=O)N(C1CCC(=O)NC1=O)C2=O (stereo unspecified),Activity,[1],inactive
same,Activity,[2],inactive
same,IC50,[3],11.8 µM
same,IC50,[4],4.94 µM
same,fold change (FC),[5],0.9 to 1
same,fold change (FC),[6],1
same,fold change (FC),[7],0.1
same,fold change (FC),[8],0.9
same,Activity,[9],Dose-dependent effect
same,Activity,[10],10%
same,Activity,[11],90%
same,fold change (FC),[12],0.5
same,fold change (FC),[13],0.9
same,fold change (FC),[14],1
same,fold change (FC),[15],1
same,fold change (FC),[16],1
same,fold change (FC),[17],1.2
same,fold change (FC),[18],1.1
same,Activity,[19],Tde
same,fold change (FC),[20],1
same,fold change (FC),[21],1
same,fold change (FC),[22],1
same,fold change (FC),[23],1.1
same,fold change (FC),[24],1
same,fold change (FC),[25],0.8
same,fold change (FC),[26],0.8
same,fold change (FC),[27],0.6
same,fold change (FC),[28],0.3
same,fold change (FC),[29],0.7
same,fold change (FC),[30],1
same,DC50,[31],3 µM
same,Activity,[32],inactive
same,Activity,[33],inactive
same,Activity,[34],inactive
same,Activity,[35],inactive
same,Activity,[36],Dose-dependent effect
